# High-throughput results as filed in PubChem BioAssay.
# DDE Tn7 FP inh: inhibitors of Tn7 peptide binding to fibrin DD(E), primary screen, biochemical, fluorescence polarization, human fibrin, Tn7 probe. FP displacement of FITC-Tn7 peptide from fibrin DD(E); 0% = median of compound wells per plate. AID 720508, 2013. Fibrinogen beta chain (Homo sapiens), P02675. hit rate 0.13% among 370,000. inhibition, % at 8.3 µM;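 active = inhibition above the mean of compounds falling within the control limits plus 3 SD of them, cut at about 14% in these data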;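 also: 0% = plate median of compound wells and 100% = 10 µM Aha-Tn7 peptide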
# Target sequence (P02675 whole entry, looked up): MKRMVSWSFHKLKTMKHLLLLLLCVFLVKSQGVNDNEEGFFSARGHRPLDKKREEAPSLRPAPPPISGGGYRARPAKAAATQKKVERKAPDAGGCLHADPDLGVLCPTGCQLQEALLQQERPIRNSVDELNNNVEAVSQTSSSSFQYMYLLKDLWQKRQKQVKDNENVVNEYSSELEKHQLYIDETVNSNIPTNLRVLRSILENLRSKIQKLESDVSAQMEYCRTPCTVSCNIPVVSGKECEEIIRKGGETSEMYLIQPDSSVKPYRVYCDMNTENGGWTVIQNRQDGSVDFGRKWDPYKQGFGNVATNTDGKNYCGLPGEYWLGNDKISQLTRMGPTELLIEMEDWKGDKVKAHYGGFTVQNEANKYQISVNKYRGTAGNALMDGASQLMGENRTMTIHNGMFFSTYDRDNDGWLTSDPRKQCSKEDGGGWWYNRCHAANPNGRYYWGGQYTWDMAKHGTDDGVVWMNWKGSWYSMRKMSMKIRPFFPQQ
#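 Assay system: human fibrin DD(E). Input: DD(E) 2 µM final. Medium: Tris buffer with calcium and detergent, pH 7.8. Compound dosing: single point at 8.3 µM. Timing: 10 min plus 3 h, room temperature. Technique: fluorescence polarization of the labelled Tn7 tracer. Read-out: percent inhibition. Replicates: singlicate testing.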
# PKA-R1A act: activators of PKA-R1A holoenzyme, primary screen, biochemical, fluorescence polarization, Cy5-IP20, bovine R1A, mouse PKAc; AID 504707, 2011; PKA-R1A dissociation; scaled: DMSO 0%, 113 µM cGMP 100%; hit rate 0.083% among 340,000; activation, % at 11.4 µM; cAMP-dependent protein kinase type I-alpha regulatory subunit (Bos taurus) + …;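 active = percent activation above the mean of all tested compounds plus 3 SD, cut at about 19% in these data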;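 also: higher means more PKAc released from R1A so a rise in polarization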
# Neddyl block: inhibitors of cullin neddylation, primary screen, biochemical, TR-FRET, uHTS, NAE and Ubc12; AID 651699, 2012; inhibition, % at 25 µM; hit rate 0.58% among 360,000; NEDD8-conjugating enzyme Ubc12 (Homo sapiens) + NEDD8-activating enzyme E1 regulatory …; in the data active = inhibition above about 36%
# DDE Tn6 FP inh: inhibitors of Tn6 peptide binding to fibrin DD(E), primary screen, biochemical, fluorescence polarization, human fibrin, Tn6 probe. Fibrinogen beta chain (Homo sapiens), P02675. Fibrin DD(E) TRITC-Tn6 fluorescence polarization displacement. inhibition, % at 8.3 µM. hit rate 0.21% among 370,000;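 active = inhibition above a per-campaign cutoff: mean of compounds within control limits plus 3 SD, cut at about 15% in these data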;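 also: 0% = median of all compound wells on the plate and 100% = blocking peptide control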
# PKA-R2B act: activators of PKA-R2B holoenzyme, primary screen, biochemical, fluorescence polarization, Cy5-IP20, human. cAMP-dependent protein kinase catalytic subunit beta (Homo sapiens) + cAMP-dependent …. PKA-R2B holoenzyme dissociation; R2B truncated from residue 108, S112A mutant; 0% DMSO only, 100% 113 µM cGMP. activation, % at 11.4 µM. hit rate 0.079% among 340,000;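 active = activation above a cutoff set at the mean over all compounds plus 3 SD, cut at about 18% in these data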;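 also: higher means more holoenzyme dissociation and a rise in polarization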
# DDE Tn7 confirm: inhibitors of Tn7 peptide binding to fibrin DD(E), confirmation, biochemical, fluorescence polarization, human fibrin, Tn7 probe | hit rate 5% among 460 | FP displacement of TRITC-Tn7 peptide from DD(E); 0% set at plate's compound-well median | inhibition, % at 8.3 µM | AID 720628, 2013 | shares compounds with DDE Tn7 FP inh;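 active = inhibition above the campaign cutoff, the mean of compounds within control limits plus 3 SD, cut at about 14% in these data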;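 also: 100% = median FP of high control wells holding Aha-Tn7 inhibitor peptide; displacers lower polarization since freed probe rises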
# Tn7 DDE ctr: counter-screen hit for Tn7 peptide-fibrin DD(E) binding disruption; shares compounds with DDE Tn7 FP inh; TRITC-Tn7 probe displacement, fluorescence polarization; inhibition, % at 8.3 µM; hit rate 3% among 460; AID 720633;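 active = inhibition above the cutoff, the mean of compounds lying between the control bounds plus 3 SD of those compounds, cut at about 17% in these data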;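 also: 0% = median of compound sample wells and 100% = excess unlabeled Aha-Tn7 peptide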
# Numbers without * were called inactive; / = no result given. Most compounds without a hit are left out; they make up all but 1% or so of the library.
SMILES,DDE Tn7 FP inh,PKA-R1A act,Neddyl block,DDE Tn6 FP inh,PKA-R2B act,DDE Tn7 confirm,Tn7 DDE ctr
CCOc1cccc(-c2nn3c(-c4cccc(C)c4)nnc3s2)c1,0,/,/,-6,/,/,/
CCNC(=O)C1(C)CCN(C(=O)c2cccc(OC(F)(F)F)c2)C1 (stereo unspecified),6,/,-13,4,/,/,/
Cc1ccc(CC(=O)Nc2ccc(F)c([N+](=O)[O-])c2)cc1,15*,-1,2,4,-6,1,4
COc1cc(OC)cc(C(=O)NCc2ccc3c(c2)cc(C)n3C)c1,0,12,-169,2,1,/,/
Cc1c(-n2cc(C(=O)O)c(=O)c3cc(F)c(N4CCCC(O)C4)c(F)c32)c(=O)n(-c2ccccc2)n1C (stereo unspecified),-8,-8,/,0,-10,/,/
O=C(NCCNS(=O)(=O)c1ccccc1)N1CCOCC1,15*,0,-4,-1,4,1,4
CCOC(=O)[C@@]12CCC3=C1N(CCC3)C(=O)[C@H](CC(=O)NCCCCc1ccccc1)C2,3,/,/,1,/,/,/
CC(C)(C)NC(=O)NC(=O)COC(=O)c1ccc(OC(F)(F)F)cc1,14*,-16,16,3,-11,1,-10
COC(=O)c1ccc(C2NC(=O)CCC2[N+](=O)[O-])cc1 (stereo unspecified),14*,-12,-2,-9,-8,3,-10
O=C(CN(Cc1cccs1)C(=O)CNS(=O)(=O)c1ccc(Cl)cc1)NCc1ccco1,15*,8,-4,3,10,3,-2
Cn1c(C(=O)NC2CCCCC2)cc2c(=O)n(C)c3ccccc3c21,-4,-10,2,-3,-10,/,/
O=C(OCCN1C(=O)c2cccc3c(N4CCOCC4)ccc(c23)C1=O)c1ccccc1Cl,33*,-11,-220,-2,4,-2,-6
O=C(CSc1nnc2ccccn12)NC(=O)c1ccccc1Cl,2,4,22,-8,2,/,/
Oc1ccc2nnc3c(Br)cnn3c2c1,17*,-8,39,-6,-2,11,-1
C=CCN1C(=O)C(Cc2ccccc2)S/C1=N/N=C/c1cccs1 (stereo unspecified),14*,4,5,-1,-14,-2,-8
C#CCN1CC(COc2ccccc2)Oc2cccc(Oc3ccc(OC)cc3)c2S1(=O)=O (stereo unspecified),14*,/,/,-3,/,-4,-10
CC(=O)n1c2ccccc2c2ccccc21,14*,-2,-5,9,-4,1,-7
O=C(CCn1nnc2ccccc21)N1CCN(c2cccc(C(F)(F)F)c2)CC1,1,/,/,0,/,/,/
Cc1ccc(C(C(=O)NCC2CCCO2)N(C(=O)c2snc(C(N)=O)c2N)c2ccc3c(c2)OCCO3)cc1 (stereo unspecified),-1,-26,18,7,-13,/,/
Clc1ccc(-n2c(SCc3cccc4ccccc34)nnc2-c2ccco2)cc1,14*,/,/,-10,/,13,6
O=C(CSc1nnc(Cc2ccccc2)o1)NCCN1C(=O)CSC1=O,16*,-1,-6,1,6,9,4
O=C(Oc1ccc(/C=N/NC(=O)c2ccccc2F)cc1)c1ccccc1,0,2,7,0,-7,/,/
O=C(NCCCC1CCCC1)C1CCC(=O)N(Cc2ccc(Cl)cc2)C1 (stereo unspecified),14*,3,-4,-4,-8,8,3
C[C@H]1[C@@H](OC(=O)Nc2cccc(C(F)(F)F)c2)CC[C@@]23CCCN2C(=O)CCC[C@@H]13,-9,/,/,0,/,/,/
COc1ccccc1-c1ccc2c(c1)C(C)(Cc1cccc(C#N)c1)C(=O)N2 (stereo unspecified),16*,/,-1,-2,/,4,-1
SMILES,DDE Tn7 FP inh,PKA-R1A act,Neddyl block,DDE Tn6 FP inh,PKA-R2B act,DDE Tn7 confirm,Tn7 DDE ctr
CCCc1cc(-n2ccnc2)n2c(nc3ccccc32)c1C#N,-10,-1,/,-6,4,/,/
COc1cccc(C(=O)N/N=c2/oc3ccccc3cc2C(N)=O)c1,14*,-1,-32,-1,5,0,-1
N=c1c(S(=O)(=O)c2ccc(Br)cc2)cc2c(=O)n3ccccc3nc2n1Cc1ccccc1,5,11,34,3,4,/,/
O=C(CN1CCN(c2ccccn2)CC1)N(c1ccccc1)c1ccc2ccccc2c1,15*,-5,8,-4,-6,-1,-6
CCc1ccc(CCNC(=O)OC2CC3CC2[C@H]2CCCCN2[C@H]3Cc2ccccc2)cc1 (stereo partly specified),0,/,/,2,/,/,/
COc1ccc2c(c1)[C@]1(C(=O)N2C)C2=C(CCCC2=O)Oc2cc(C)oc(=O)c21,-2,/,/,11,/,/,/
O=C1CCCC2=C1C(c1cccs1)n1nc(SCc3ccccc3F)nc1N2 (stereo unspecified),2,-11,/,2,3,/,/
CCn1c2ccccc2c2cc(C=Nn3c(-c4ccccc4C)n[nH]c3=S)ccc21,8,/,/,-1,/,/,/
COc1cc2cc(-c3ccc(O)cc3O)nc(C)c2cc1OC,-2,14,-19,-46,-12,/,/
CN(C)C(CNC(=O)c1cc(S(=O)(=O)N(C)c2ccc(F)cc2)ccc1Cl)c1cccs1 (stereo unspecified),15*,-2,-16,2,-3,3,0
CCC(=O)OCCCN1CCC2(CCCCC2)C1=O,-7,/,/,1,/,/,/
C#CCn1cc(/C=N/NC(=O)c2cc3ccccc3o2)c2ccccc21,18*,-11,/,-2,-9,14*,2
CCNS(=O)(=O)c1ccc(CCC(=O)Nc2ccc3c(c2)OCCO3)cc1,15*,-8,-3,3,-9,1,-6
O=C(c1cccc(NC2=NC3CS(=O)(=O)CC3S2)c1)N1CCN(c2cccc(Cl)c2)CC1 (stereo unspecified),17*,0,-5,1,3,7,-4
Cc1nc2c(n1O)CCC/C2=N\O,5,-6,-3,1,-6,/,/
